The term IC50 denotes the concentration that inhibits the measured activity by half. By inhibition in vivo is commonly meant the change of the read-out against control, counted positive when it falls. As a reminder, the Inhibition is the percentage by which the read-out fell short of the control. Higher therefore signals a response far below the control.

Several values for one entry are separate records, joined by “and”; a condition that tells them apart may be missing. Equal entries are not always repeated.

Experiment [1] is described as follows: In vitro inhibition of human lymphocyte proliferation in response to phytohemagglutininin (PHA) was determined. The format is functional.
A short description of experiment [2]: In vitro inhibition of human lymphocyte proliferation in response to staphylococcus protein A(SPA) was determined. It is filed as functional.
Experiment [3] can be described thus: In vitro inhibition of human lymphocyte proliferation in response to pokeweed mitogen(PWM) was determined. It is filed as functional.
The target in experiment [4] is Inosine-5'-monophosphate dehydrogenase 1 (Homo sapiens, UniProt P20839). The experiment is described as follows: In vitro inhibition of inosine Inosine-5'-monophosphate dehydrogenase. The procedure, abridged: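 IMPD came from a MOLT-4 cell lysate: five freeze-thaw cycles, then the high-speed (ca. 31000g) supernatant was kept. Assay in 50 mM potassium phosphate pH 7.4 with 10 μM [¹⁴C]IMP, 0.3 mM NAD, 0.1 M KCl and 1 mM EDTA, 25 min at 37 °C. Stopped with HClO₄; IMP/XMP quantified by anion-exchange HPLC with radioflow detection. Five concentrations, 0.02–5.0 μg/mL; IC₅₀ determined graphically.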
Inosine-5'-monophosphate dehydrogenase 1, sequence (P20839 whole entry): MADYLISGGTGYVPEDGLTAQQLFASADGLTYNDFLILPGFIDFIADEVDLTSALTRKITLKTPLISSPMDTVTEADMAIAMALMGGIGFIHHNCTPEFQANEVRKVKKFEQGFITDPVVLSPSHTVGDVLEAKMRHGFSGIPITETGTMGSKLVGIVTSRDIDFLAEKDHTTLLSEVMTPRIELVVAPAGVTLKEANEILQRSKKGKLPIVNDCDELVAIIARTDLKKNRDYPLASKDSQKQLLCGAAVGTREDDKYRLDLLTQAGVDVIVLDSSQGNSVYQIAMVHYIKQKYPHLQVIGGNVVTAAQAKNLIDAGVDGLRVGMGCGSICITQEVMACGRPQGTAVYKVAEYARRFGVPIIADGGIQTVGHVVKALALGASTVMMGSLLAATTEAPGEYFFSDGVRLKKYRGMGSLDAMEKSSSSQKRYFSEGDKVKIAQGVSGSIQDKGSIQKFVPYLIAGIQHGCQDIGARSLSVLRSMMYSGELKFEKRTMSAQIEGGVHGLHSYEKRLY

Experiment [5] has as its system Mus musculus. The experiment is described as follows: In vivo inhibition of plaque-forming cells in the spleen (PFC/spleen) after 25 mg/kg oral administration in mice. It is filed as functional.
Experiment [6] has as its system Mus musculus. The experiment is described as follows: In vivo antibody response to sheep red blood cells by plaque-forming cells in the spleen (PFC/spleen) after 25 mg/kg oral administration in mice. The format is functional.
The test system of experiment [7] is Mus musculus. The experiment is described as follows: In vivo antibody response to sheep red blood cells(SRBC) by plaque-forming cells in the spleen (PFC/spleen) after 50 mg/kg oral administration in mice. It is filed as functional.
Experiment [8] relates to Mus musculus. The experiment is described as follows: The compound was tested in vivo for inhibition of plaques per million after 40 mg/kg oral administration in mice. The format is functional.
For experiment [9], the system named is Mus musculus. The experiment is described as follows: The compound was tested in vivo for inhibition of plaques per million after 100 mg/kg oral administration in mice. It is filed as functional.
The test system of experiment [10] is Mus musculus. The experiment can be described thus: The compound was tested in vivo for inhibition of plaque-forming cells in the spleen (PFC/spleen) after 50 mg/kg oral administration in mice. The format is functional.
Experiment [11] has as its system Mus musculus. The experiment is described as follows: In vivo inhibition of plaque-forming cells in the spleen (PFC/spleen) after 100 mg/kg oral administration in mice. The format is functional.
Experiment [12] relates to Mus musculus. The experiment can be described thus: In vivo total no of plaques in spleen was determined after 100 mg/kg oral administration in mice. The format is functional.
The subject of experiment [13] is Mus musculus. The experiment is described as follows: In vivo antibody response to sheep red blood cells(SRBC) by plaque-forming cells in the spleen (PFC/spleen) after 100 mg/kg oral administration in mice. It is filed as functional.
Experiment [14] relates to Mus musculus. The experiment is described as follows: The compound was tested in vivo for inhibition of plaques per million after 50 mg/kg oral administration in mice. The format is functional.
In experiment [15] the test system is Mus musculus. The experiment is described as follows: The compound was tested in vivo for inhibition of plaques per million after 25 mg/kg oral administration in mice. It is filed as functional.
The test system of experiment [16] is Mus musculus. The experiment is described as follows: In vivo total no of plaques in spleen was determined after 25 mg/kg oral administration in mice. It is filed as functional.
Experiment [17] has as its system Mus musculus. The experiment can be described thus: In vivo antibody response to sheep red blood cells(SRBC) by plaque-forming cells in the spleen (PFC/spleen) after 40 mg/kg oral administration in mice. It is filed as functional.
Experiment [18] has as its system Mus musculus. The experiment can be described thus: In vivo total no of plaques in spleen was determined after 50 mg/kg oral administration in mice. The format is functional.
The test system of experiment [19] is Mus musculus. The experiment is described as follows: In vivo inhibition of plaque-forming cells in the spleen (PFC/spleen) after 40 mg/kg oral administration in mice. The format is functional.
The test system of experiment [20] is Mus musculus. The experiment can be described thus: In vivo inhibition of plaques per million after 25 mg/kg oral administration in mice. It is filed as functional.
The subject of experiment [21] is Mus musculus. The experiment can be described thus: In vivo antibody response to sheep red blood cells(SRBC) by plaque-forming cells in the spleen (PFC/spleen) after 25 mg/kg oral administration in mice. It is filed as functional.
The test system of experiment [22] is Mus musculus. The experiment is described as follows: In vivo for antibody response to sheep red blood cells(SRBC) by plaque-forming cells in the spleen (PFC/spleen) after 25 mg/kg oral administration in mice. The format is functional.
The subject of experiment [23] is Mus musculus. The experiment is described as follows: (§1) In vivo antibody response to sheep red blood cells(SRBC) by plaques per million after 25 mg/kg oral administration in mice. The format is functional.
Experiment [24] concerns Mus musculus. The experiment is described as §1. The format is functional. This is another data set of the same source.

Take `COc1c(C)c2c(c(O)c1C/C=C/CCC(=O)O)C(=O)OC2`: the IC50 in experiment [1], in [2] and in experiment [3] was 4.8 µM in each case.

For `COc1c(C)c2c(c(O)c1CSCCC(=O)O)C(=O)OC2`, the IC50 in experiment [4] was 10.9 µM; in [1], > 10 µM; in experiment [2] it was > 10 µM; in experiment [3] it was > 10 µM.

For the compound `COc1c(C)c2c(c(O)c1CC1C(F)(F)C1(C)CCC(=O)O)C(=O)OC2` (stereo unspecified), the 50% inhibitory concentration (IC50) in experiment [4] turned out to be 2.6 µM; in experiment [1] it was 3.1 µM; in experiment [2], 10 µM; in experiment [3], 2.8 µM.

Consider `COc1c(C)c2c(c(O)c1CSCCCC(=O)O)C(=O)OC2`, for which the half-maximal inhibitory concentration (IC50) in experiment [4] was 22.7 µM; in experiment [1] it was > 10 µM; in experiment [2] it was > 10 µM; in [3] it was > 10 µM.

Turning to `COc1c(C)c2c(c(O)c1CC=C=C(C)CCC(=O)O)C(=O)OC2`, the inhibition in vivo at 25 mg/kg in the experiment with Mus musculus [5] (Mus musculus, Spleen, po) was 18%; with Mus musculus [15], 16%. Moreover, the half-maximal inhibitory concentration (IC50) in experiment [4] was 1.2 µM; in [1], 0.35 µM; in experiment [2], 0.15 µM; in [3] it was 0.35 µM. Also, the PFC/spleen with Mus musculus [6] came out at 96583; in the experiment on Mus musculus [7] it was 112416; in the experiment with Mus musculus [13] it was 17000; with Mus musculus [17], 99333. For the same compound, the values for the inhibition in vivo at 40 mg/kg with Mus musculus [8] and in the experiment on Mus musculus [19] were 22% and 15%, respectively. In addition, the figures for the inhibition in vivo at 100 mg/kg in the experiment on Mus musculus [9] and with Mus musculus [11] were 79% and 80%, respectively. The figures for the inhibition in vivo at 50 mg/kg in the experiment on Mus musculus [10] and with Mus musculus [14] were -33% and -20%, respectively. Further, the PPM is 114 in the experiment on Mus musculus [12]; 630 and 583 with Mus musculus [16]; 657 with Mus musculus [18].

Turning to `COc1c(C)c2c(c(O)c1CC1CC1(C)CCC(=O)O)C(=O)OC2` (stereo unspecified), the 50% inhibitory concentration (IC50) is 1.1 µM in experiment [4], 3.8 µM in [1], 4.3 µM in experiment [2] and 1.7 µM in [3].

With `COc1c(C)c2c(c(O)c1CC#CCCC(=O)O)C(=O)OC2`, the IC50 in experiment [4] is 2.6 µM; in experiment [1], 4.8 µM; in experiment [2], 7.5 µM; in experiment [3], 2.4 µM.

For `COc1c(C)c2c(c(O)c1CC#CCCCC(=O)O)C(=O)OC2`, the 50% inhibitory concentration (IC50) was 2.5 µM in [4], 6 µM in [1], > 10 µM in [2] and 6 µM in [3].

For `COc1c(C)c2c(c(O)c1CCCCCCC(=O)O)C(=O)OC2`, the IC50 is 1.8 µM in experiment [4], > 10 µM in experiment [1], > 10 µM in [2] and > 10 µM in experiment [3].

As for `COc1c(C)c2c(c(O)c1C/C=C/CCCC(=O)O)C(=O)OC2`, the concentration for half-maximal inhibition (IC50) in experiment [1], in [2] and in [3] was > 10 µM in each case.

For the compound `COc1c(C)c2c(c(O)c1CCCCCC(=O)O)C(=O)OC2`, the half-inhibitory concentration (IC50) was 0.94 µM in [4], 2.5 µM in [1], 1.6 µM in experiment [2] and 4.3 µM in experiment [3].

As for `COc1c(C)c2c(c(O)c1CC1C(Br)(Br)C1(C)CCC(=O)O)C(=O)OC2` (stereo unspecified), the half-inhibitory concentration (IC50) is 3.1 µM in experiment [4], 4.4 µM in [1], > 10 µM in experiment [2] and > 10 µM in experiment [3].

Turning to `COc1c(C)c2c(c(O)c1C/C=C(\C)CCC(=O)O)C(=O)OC2` [MYCOPHENOLIC ACID], the Inhibition with Mus musculus [5] (25 mg/kg) was 69% and 46%; in the experiment on Mus musculus [20], 65% and 44%. The IC50 came to 0.02 µM in experiment [4], 0.06 µM in experiment [1], 0.06 µM in experiment [2] and 0.02 µM in experiment [3]. The PFC/spleen in the experiment on Mus musculus [21] is given as 45333; with Mus musculus [22], 36027. Besides, the results for the PPM in the experiment with Mus musculus [23] and in the experiment with Mus musculus [24] were 264 and 308 PPM, respectively.
